The results in this text go back to ChEMBL document CHEMBL3124809, “Back pocket flexibility provides group II p21-activated kinase (PAK) selectivity for type I 1/2 kinase inhibitors” (J Med Chem, 2014).

Data set [1] has as its target T1, Serine/threonine-protein kinase PAK 4 (Homo sapiens, UniProt O96013). Description: Inhibition of PAK4 (unknown origin).
Target sequence in this assay (O96013 whole entry): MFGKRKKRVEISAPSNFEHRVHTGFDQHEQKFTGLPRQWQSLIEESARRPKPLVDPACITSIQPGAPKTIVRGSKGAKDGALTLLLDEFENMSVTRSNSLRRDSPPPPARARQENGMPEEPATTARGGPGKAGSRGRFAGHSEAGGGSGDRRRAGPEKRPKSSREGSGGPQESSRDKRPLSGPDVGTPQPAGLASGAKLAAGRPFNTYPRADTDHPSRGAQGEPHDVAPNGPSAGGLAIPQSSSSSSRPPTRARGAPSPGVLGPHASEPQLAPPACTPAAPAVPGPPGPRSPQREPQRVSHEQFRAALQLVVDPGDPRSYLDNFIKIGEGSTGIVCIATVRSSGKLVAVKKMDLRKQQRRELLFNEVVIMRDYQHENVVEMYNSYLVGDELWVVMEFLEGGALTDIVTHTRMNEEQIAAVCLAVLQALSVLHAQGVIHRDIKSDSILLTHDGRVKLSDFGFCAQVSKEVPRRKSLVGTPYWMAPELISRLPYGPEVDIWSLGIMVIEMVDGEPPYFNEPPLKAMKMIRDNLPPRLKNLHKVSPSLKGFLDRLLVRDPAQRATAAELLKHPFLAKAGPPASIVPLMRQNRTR
Data set [2] addresses T2, Serine/threonine-protein kinase PAK 6 (Homo sapiens, UniProt Q9NQU5). As to the kind of experiment: Inhibition of PAK6 (unknown origin).
Target sequence in this assay (Q9NQU5 whole entry): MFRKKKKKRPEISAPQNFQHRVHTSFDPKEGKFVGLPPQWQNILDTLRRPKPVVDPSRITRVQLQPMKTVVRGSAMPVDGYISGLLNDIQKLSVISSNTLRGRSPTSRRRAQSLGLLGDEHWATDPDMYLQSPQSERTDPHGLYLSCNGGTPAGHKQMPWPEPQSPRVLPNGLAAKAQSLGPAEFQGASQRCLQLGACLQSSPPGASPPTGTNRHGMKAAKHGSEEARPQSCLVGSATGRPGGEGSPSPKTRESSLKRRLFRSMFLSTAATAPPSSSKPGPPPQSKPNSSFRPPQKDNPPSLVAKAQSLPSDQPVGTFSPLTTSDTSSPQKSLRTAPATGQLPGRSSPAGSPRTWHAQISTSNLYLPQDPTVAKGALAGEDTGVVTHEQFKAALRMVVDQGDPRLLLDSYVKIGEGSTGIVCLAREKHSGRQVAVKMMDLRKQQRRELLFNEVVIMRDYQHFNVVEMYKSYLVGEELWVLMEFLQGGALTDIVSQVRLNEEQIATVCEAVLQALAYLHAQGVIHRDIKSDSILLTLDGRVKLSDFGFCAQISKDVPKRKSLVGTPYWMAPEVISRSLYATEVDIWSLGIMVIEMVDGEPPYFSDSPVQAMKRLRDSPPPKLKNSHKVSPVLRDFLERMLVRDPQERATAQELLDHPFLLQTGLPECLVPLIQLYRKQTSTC
In data set [3] the target is Serine/threonine-protein kinase PAK 3 (Homo sapiens, UniProt O75914). As to the kind of experiment: Inhibition of PAK3 (unknown origin).
A short description of data set [4]: Apparent permeability across apical to basolateral side in MDCK cells. The data set is classed as ADME, cell-based, Canis lupus familiaris. The settings on record: dog.
For a further data set, the target named is T3, Ephrin type-B receptor 1 (Homo sapiens, UniProt P54762).
T3 sequence (P54762 whole entry): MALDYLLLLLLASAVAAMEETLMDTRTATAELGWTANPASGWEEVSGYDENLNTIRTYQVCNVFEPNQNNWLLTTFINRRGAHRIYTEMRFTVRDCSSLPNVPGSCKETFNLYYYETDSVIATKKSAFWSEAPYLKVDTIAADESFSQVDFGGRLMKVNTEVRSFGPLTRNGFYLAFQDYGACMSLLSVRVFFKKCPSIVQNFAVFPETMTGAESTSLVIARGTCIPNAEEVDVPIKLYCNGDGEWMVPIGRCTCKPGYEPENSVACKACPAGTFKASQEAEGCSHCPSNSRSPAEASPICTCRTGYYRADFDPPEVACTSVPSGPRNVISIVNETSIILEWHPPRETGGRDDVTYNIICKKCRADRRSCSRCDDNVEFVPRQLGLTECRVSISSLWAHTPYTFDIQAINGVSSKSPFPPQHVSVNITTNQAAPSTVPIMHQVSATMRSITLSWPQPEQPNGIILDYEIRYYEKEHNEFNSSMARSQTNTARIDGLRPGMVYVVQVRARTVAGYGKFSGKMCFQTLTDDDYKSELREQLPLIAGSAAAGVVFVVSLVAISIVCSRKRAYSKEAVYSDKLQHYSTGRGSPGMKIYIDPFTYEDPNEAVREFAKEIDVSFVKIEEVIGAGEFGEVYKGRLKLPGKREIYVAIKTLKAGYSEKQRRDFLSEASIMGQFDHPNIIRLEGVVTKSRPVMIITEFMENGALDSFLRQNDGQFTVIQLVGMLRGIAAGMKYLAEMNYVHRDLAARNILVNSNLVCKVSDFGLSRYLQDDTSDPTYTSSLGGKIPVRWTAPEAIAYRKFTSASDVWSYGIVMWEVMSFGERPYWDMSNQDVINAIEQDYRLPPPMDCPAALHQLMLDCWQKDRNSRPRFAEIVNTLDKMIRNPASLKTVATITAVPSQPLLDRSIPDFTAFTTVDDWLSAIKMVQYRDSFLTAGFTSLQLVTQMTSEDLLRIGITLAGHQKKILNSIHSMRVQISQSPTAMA
Description: Inhibition of EphB1 (unknown origin).

Data set [5] deals with MDA-MB-436. Description: Cytotoxicity against human MDA-MB-436 cells assessed as reduction in cell viability at 50 uM after 24 to 48 hrs by Celltiter-glo luminescence assay. The data set is classed as functional, cell-based. The gist of the method:
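Cells sparsely plated in 96-well plates and allowed to adhere, then given DMSO or compound (0.1, 1, 10, 50 μM) for 24 and 48 h. Metabolically active cells quantified by CellTiter-Glo luminescence. MDA-MB-436 grown in DMEM/10% FBS; MCF10A PIK3CA (one endogenous H1047R allele) in DMEM/F12 with 5% horse serum, insulin, hydrocortisone.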
(In general: In ATP-based viability assays light output follows the ATP content of the culture.)

The test system of data set [6] is MDA-MB-436. Description: Antiinvasive activity against human MDA-MB-436 cells assessed as complete wound closure at 0.1 to 50 uM after 80 hrs by matrigel assay. In kind it is functional, cell-based.
Data set [7] is described as follows: Antimigratory activity in human MDA-MB-436 cells assessed as reduction in wound density at >10 uM after 1 to 24 hrs by wound healing assay. The data set is classed as functional. Details: scale not given: the % may be the effect or the level left. The method in brief: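 Monolayer of 40 000 cells per well, grown overnight, scratched with WoundMaker, washed twice with warm medium, then given medium with DMSO or compound (0.1, 1, 10, 50 μM). Relative wound density from phase-contrast time-lapse images, collected and quantified every 2 h on IncuCyte.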

Data set [8] deals with T2, Serine/threonine-protein kinase PAK 6. Description: Inhibition of PAK6 (unknown origin) at 0.1 uM.
Target sequence in this assay (Q9NQU5 whole entry, looked up): as the sequence (Q9NQU5 whole entry) above
Data set [9] addresses Mitogen-activated protein kinase kinase kinase 14 (Homo sapiens) (UniProt Q99558). Description: Inhibition of NIK (unknown origin) at 1 uM.
Data set [10] concerns the target T1, Serine/threonine-protein kinase PAK 4. As to the kind of experiment: Inhibition of PAK4 (unknown origin) at 1 uM.
Target sequence in this assay (O96013 whole entry, looked up): as the sequence (O96013 whole entry) above
Data set [11] addresses Misshapen-like kinase 1 (Homo sapiens) (UniProt Q8N4C8). Description: Inhibition of MINK1 (unknown origin) at 1 uM.
The target in data set [12] is T4, Tyrosine-protein kinase JAK3 (Homo sapiens) (UniProt P52333).
T4 sequence (whole entry): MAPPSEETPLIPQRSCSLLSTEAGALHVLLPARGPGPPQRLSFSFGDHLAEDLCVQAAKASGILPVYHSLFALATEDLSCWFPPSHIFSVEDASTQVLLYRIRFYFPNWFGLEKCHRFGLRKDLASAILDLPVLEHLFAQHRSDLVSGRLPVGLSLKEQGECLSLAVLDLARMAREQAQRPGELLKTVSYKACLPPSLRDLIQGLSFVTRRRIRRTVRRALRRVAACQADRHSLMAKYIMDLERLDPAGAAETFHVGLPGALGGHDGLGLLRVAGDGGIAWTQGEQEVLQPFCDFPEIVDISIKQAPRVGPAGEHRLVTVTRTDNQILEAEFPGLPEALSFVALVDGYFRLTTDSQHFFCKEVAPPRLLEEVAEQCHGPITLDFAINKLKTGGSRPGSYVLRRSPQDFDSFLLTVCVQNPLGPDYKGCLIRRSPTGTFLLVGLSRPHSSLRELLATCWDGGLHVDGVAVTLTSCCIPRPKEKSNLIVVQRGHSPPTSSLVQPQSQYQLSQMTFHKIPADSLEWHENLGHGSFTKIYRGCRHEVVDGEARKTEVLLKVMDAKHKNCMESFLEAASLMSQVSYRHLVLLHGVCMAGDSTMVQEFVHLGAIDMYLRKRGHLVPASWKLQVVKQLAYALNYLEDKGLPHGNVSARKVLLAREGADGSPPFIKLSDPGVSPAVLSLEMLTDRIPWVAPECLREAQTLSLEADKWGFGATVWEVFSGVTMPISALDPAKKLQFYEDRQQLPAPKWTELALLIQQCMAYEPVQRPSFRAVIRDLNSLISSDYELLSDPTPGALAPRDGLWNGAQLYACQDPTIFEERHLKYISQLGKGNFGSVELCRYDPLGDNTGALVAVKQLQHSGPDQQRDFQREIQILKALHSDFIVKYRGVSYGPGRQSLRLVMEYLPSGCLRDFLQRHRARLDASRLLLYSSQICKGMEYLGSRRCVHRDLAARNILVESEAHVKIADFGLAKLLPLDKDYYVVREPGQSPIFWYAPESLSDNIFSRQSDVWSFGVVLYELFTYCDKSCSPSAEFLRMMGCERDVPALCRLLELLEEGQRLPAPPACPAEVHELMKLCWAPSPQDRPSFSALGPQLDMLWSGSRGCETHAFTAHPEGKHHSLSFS
As to the kind of experiment: Inhibition of JAK3 (unknown origin) at 1 uM.

The target of data set [13] is Mitogen-activated protein kinase kinase kinase kinase 5 (Homo sapiens) (UniProt Q9Y4K4). As to the kind of experiment: Inhibition of KHS1 (unknown origin) at 1 uM.

The source made the active and inactive calls. The calls are words filed in the database; no cut-off is given here.

Mitogen-activated protein kinase kinase kinase kinase 5 (Homo sapiens), sequence (Q9Y4K4 whole entry, looked up): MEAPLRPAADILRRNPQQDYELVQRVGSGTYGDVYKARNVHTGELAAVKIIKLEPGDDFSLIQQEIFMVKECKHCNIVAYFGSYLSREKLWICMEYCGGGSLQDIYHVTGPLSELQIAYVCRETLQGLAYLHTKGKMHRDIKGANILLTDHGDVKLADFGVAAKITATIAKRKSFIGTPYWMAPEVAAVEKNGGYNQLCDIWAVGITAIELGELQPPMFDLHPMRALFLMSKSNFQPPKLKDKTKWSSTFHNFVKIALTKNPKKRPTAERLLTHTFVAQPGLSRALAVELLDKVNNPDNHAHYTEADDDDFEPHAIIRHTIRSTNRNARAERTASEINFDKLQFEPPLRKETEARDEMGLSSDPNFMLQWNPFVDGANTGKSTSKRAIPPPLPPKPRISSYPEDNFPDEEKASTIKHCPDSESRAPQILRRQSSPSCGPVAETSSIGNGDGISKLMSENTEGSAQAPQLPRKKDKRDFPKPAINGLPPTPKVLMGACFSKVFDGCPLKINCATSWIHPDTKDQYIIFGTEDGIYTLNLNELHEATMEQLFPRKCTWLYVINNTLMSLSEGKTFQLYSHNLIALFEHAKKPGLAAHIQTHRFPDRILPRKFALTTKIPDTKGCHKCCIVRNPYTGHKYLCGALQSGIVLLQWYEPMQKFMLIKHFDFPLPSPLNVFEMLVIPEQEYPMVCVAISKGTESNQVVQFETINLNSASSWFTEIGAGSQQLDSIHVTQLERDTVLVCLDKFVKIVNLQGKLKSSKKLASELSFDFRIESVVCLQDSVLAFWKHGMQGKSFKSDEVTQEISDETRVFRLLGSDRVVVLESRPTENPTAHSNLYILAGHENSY
Serine/threonine-protein kinase PAK 3, sequence (O75914 whole entry): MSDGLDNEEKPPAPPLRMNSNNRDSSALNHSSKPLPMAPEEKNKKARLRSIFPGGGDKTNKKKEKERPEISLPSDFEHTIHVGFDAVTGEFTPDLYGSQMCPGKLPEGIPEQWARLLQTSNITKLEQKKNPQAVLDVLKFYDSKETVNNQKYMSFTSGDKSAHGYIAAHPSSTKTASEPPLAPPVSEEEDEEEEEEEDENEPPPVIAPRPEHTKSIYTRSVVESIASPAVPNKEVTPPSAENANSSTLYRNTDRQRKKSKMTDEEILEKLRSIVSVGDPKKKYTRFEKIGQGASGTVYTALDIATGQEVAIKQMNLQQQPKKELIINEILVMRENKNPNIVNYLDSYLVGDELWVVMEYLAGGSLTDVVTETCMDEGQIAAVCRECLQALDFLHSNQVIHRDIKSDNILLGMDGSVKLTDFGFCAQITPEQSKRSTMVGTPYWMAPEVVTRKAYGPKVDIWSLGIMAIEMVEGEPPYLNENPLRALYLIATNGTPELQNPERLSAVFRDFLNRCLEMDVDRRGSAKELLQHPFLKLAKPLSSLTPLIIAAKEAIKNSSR
Misshapen-like kinase 1 (Homo sapiens), sequence (Q8N4C8 whole entry, looked up): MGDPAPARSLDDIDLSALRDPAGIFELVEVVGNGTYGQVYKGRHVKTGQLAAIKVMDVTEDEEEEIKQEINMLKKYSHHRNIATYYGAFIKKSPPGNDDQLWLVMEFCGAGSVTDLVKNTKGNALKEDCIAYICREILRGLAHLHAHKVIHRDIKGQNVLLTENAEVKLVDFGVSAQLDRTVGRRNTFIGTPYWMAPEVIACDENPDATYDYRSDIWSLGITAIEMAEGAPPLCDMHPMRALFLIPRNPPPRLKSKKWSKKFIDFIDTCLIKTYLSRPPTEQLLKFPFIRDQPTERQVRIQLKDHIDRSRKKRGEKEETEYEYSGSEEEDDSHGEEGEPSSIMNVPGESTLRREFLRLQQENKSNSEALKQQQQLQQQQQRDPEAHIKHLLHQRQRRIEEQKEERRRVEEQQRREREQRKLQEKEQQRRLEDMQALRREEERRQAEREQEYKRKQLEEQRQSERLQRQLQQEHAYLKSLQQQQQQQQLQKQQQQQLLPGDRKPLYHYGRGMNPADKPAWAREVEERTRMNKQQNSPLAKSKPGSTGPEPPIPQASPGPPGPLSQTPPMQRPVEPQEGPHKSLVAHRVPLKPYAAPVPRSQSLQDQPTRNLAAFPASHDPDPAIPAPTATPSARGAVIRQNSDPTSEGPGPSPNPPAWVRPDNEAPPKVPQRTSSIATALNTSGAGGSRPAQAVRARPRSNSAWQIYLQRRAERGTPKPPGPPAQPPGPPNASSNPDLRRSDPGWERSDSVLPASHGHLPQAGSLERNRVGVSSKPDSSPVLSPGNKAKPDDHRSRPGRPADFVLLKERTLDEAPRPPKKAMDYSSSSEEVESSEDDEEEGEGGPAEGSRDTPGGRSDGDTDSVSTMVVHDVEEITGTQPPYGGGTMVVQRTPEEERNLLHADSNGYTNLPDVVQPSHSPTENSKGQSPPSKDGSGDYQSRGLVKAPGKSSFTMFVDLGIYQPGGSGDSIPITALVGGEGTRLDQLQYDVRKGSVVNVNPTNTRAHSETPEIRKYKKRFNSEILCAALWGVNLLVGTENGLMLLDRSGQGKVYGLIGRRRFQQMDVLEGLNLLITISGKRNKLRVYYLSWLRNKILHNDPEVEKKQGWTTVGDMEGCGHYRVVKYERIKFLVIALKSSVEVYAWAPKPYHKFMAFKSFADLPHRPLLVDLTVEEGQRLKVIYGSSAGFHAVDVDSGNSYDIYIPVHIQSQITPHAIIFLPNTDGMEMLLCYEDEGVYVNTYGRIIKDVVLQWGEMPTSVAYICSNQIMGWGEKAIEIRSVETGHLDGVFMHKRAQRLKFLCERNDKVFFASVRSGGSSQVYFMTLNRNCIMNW
Mitogen-activated protein kinase kinase kinase 14 (Homo sapiens), sequence (Q99558 whole entry, looked up): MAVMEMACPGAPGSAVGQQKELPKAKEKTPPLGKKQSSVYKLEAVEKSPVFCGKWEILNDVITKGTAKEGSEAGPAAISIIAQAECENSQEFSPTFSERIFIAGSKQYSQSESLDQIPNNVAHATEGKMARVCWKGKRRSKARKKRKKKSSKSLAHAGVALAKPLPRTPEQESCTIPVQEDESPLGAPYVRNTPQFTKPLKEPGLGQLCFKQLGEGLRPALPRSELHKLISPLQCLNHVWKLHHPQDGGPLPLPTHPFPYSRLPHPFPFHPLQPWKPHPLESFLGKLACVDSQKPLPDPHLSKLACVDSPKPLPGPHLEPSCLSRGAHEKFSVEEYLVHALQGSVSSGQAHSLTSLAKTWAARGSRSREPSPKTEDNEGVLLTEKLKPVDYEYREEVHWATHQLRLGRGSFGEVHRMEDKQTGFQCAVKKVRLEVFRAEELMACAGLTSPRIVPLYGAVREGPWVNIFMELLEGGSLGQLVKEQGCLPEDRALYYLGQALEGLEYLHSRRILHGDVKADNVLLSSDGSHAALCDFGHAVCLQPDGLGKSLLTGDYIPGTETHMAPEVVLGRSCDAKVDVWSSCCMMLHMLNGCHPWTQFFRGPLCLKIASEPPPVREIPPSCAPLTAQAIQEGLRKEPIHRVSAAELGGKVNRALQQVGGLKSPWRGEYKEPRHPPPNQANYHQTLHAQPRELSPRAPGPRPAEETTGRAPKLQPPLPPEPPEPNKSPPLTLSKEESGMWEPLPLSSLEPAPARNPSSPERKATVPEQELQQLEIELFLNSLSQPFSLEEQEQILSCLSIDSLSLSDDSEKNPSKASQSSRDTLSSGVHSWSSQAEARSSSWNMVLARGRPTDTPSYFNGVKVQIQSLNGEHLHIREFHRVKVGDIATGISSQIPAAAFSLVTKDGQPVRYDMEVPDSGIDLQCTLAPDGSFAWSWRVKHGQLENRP

Consider `COCCNc1nc2ccc(C#CC3(O)CCCCC3)cc2n1-c1ccnc(N)n1`, for which the IC50 was 0.0075 µM in [1], 0.036 µM in [2], over 10 µM in [3] and over 10 µM against Ephrin type-B receptor 1. Moreover, in [4], the Papp A→B came to 22.2 ×10⁻⁶ cm/s. Moreover, the result in the data set with MDA-MB-436 [5] was Active. Further, the outcome in the data set on MDA-MB-436 [6] was inactive. The Activity in data set [7] is given as 50%. Further, the inhibition in [8] was over 60%; in [9], 46%; in data set [10], 100%; in data set [11], 5%; in data set [12], -1%; in data set [13], 14%.

By IC50 is commonly meant the point on the concentration scale where inhibition reaches its midpoint. As a reminder, the Papp A→B is how fast a substance crosses the layer from the apical side. The term inhibition denotes the change of the read-out against control, counted positive when it falls.
